Bioassay records deposited in PubChem by several laboratories.
VIM-2 inh = inhibitors of Pseudomonas aeruginosa VIM-2 metallo-beta-lactamase. purified VIM-2, nitrocefin hydrolysis, epi-absorbance fluorescence. AID 1527. inhibition, % at 5.6 µM. 290,000 tested, 0.89% active;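 active = inhibition above the mean of all tested compounds plus 3 SD, cutoff set per screening run, cut at about 7.5% in these data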;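 note: red hydrolysis product quenches plate fluorescence so inhibitors raise well fluorescence; 0% = enzyme with DMSO and 100% = DMSO without enzyme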
PLCb3 inh = PLC-beta3 (human) inhibition, primary screen; Purified PLC-beta3, fluorogenic substrate, fluorescence; inhibition, % at 12.2 µM; 370,000 tested, 0.18% active; AID 720704; in the data active = inhibition above about 11%;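 note: 0% = median of compound wells on plate and 100% = full blocker control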
Target sequence (Q01970 whole entry, looked up): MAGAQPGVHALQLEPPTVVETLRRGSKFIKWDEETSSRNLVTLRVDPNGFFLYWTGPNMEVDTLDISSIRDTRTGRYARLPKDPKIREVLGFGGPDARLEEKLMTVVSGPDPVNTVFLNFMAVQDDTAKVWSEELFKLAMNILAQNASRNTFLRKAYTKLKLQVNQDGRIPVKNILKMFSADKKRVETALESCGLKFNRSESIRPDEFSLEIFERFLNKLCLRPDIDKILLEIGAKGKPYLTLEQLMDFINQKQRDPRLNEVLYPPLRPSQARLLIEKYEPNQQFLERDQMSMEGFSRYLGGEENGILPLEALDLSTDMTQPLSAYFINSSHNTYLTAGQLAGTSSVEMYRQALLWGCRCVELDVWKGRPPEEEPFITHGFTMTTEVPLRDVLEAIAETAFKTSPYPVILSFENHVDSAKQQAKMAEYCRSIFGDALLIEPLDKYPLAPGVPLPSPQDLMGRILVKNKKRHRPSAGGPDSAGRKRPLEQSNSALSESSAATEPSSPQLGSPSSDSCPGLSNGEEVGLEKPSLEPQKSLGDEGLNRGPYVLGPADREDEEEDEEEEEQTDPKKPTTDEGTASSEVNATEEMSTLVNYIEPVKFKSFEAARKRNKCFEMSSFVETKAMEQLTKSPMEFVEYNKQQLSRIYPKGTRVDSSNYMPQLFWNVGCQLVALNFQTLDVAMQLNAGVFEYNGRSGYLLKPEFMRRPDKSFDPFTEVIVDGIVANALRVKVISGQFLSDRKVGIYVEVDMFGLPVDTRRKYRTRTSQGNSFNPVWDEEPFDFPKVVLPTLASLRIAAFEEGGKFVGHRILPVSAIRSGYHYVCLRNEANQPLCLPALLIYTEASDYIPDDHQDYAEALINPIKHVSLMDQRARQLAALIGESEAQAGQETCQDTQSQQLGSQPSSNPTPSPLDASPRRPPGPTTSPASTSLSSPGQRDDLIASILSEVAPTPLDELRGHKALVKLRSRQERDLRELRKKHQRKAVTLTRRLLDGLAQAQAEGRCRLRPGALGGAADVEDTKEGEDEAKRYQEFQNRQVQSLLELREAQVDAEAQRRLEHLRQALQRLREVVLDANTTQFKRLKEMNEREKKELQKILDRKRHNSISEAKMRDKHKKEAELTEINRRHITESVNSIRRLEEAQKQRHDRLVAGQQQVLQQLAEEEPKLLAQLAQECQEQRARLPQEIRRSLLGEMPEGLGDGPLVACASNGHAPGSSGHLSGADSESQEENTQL
IMP-1 inh-1 = inhibitors of Pseudomonas aeruginosa IMP-1 metallo-beta-lactamase; inhibition, % at 5.6 µM; purified IMP-1, nitrocefin hydrolysis, epi-absorbance fluorescence; AID 1556; 290,000 tested, 0.45% active;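 active = inhibition above the mean plus 3 SD of all compounds in the same screening run, cut at about 4.5% in these data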;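 note: 0% = IMP-1 with DMSO and 100% = DMSO wells lacking enzyme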
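assay system = purified recombinant IMP-1 metallo-beta-lactamase enzyme | schedule = 15 min preincubation plus 25 min reaction at 25 °C | signal = Epi-absorbance fluorescence, 480 nm excitation, 530 nm emission | read-out basis = percent inhibition from optical density relative to buffer-blank wells | controls = IMP-1 with DMSO as 0%, enzyme-free DMSO as 100%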
PLC-gamma1 inh = PLC-gamma1 (human) inhibition, primary screen; 370,000 tested, 0.84% active; AID 720700; inhibition, % at 12.2 µM; purified PLC-gamma1, fluorogenic substrate, fluorescence; in the data active = inhibition above about 9.5%
PvdQ acylase = P. aeruginosa PvdQ acylase inhibition | purified PvdQ acylase, fluorescence plate reader | inhibition, % at 10 µM | 340,000 tested, 0.063% active; in the data active = inhibition above about 30%, passing the limit was not always enough;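 note: 0% = vehicle neutral wells and 100% = reference inhibitor wells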
IMP-1 inh-2 = selectivity counter-screen for VIM-2 inhibitors: IMP-1 metallo-beta-lactamase inhibitors; AID 1856; inhibition, % at 5.6 µM; 1,300 tested, under 10 active; purified IMP-1, nitrocefin hydrolysis, epi-absorbance fluorescence; shares compounds with VIM-2 inh; call rule not given here;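 note: 0% = enzyme with vehicle and 100% = vehicle without enzyme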
VIM-2 FRET ctr = VIM-2 FRET inhibition, artifact counter-screen; 1,300 tested, 23% active; shares compounds with VIM-2 inh; purified VIM-2, CCF2 FRET substrate hydrolysis; inhibition, % at 5.6 µM; AID 1857;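 active = inhibition above the mean of all tested compounds plus 3 SD, cut at about 19% in these data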;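 note: 0% = VIM-2 plus DMSO and 100% = no enzyme wells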
TEM-1 counter = selectivity counter-screen for VIM-2 inhibitors: E. coli TEM-1 inhibitors; shares compounds with VIM-2 inh; Purified TEM-1, nitrocefin hydrolysis, epi-absorbance fluorescence; inhibition, % at 5.6 µM; 1,300 tested, 3% active; AID 1866;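 active = inhibition above that campaign's mean inhibition plus 3 SD, cut at about 0.46% in these data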;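 note: 0% = TEM-1 with DMSO and 100% = TEM-1 with 100 µM potassium clavulanate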
VIM-2 inh conf = confirmation of P. aeruginosa VIM-2 metallo-beta-lactamase inhibitors | purified VIM-2, nitrocefin hydrolysis, epi-absorbance | 1,300 tested, 96% active | shares compounds with VIM-2 inh | inhibition, % at 5.6 µM;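 active = inhibition of the VIM-2 beta-lactamase enzyme above about 11% from the earlier first-round screen, limit read from the data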;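 note: 0% = VIM-2 with DMSO and 100% = buffer wells without enzyme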
Active calls of the source: *; i = inactive; . = not tested or not shown. Sampled rows, rich in hits. Any-hit rate of the full collection: about 2%.

SMILES | VIM-2 inh | PLCb3 inh | IMP-1 inh-1 | PLC-gamma1 inh | PvdQ acylase | IMP-1 inh-2 | VIM-2 FRET ctr | TEM-1 counter | VIM-2 inh conf
CC1CC(C)CN(CCCNS(=O)(=O)c2ccc3c(c2)CCN3C(=O)C2CC2)C1 (centres undefined) | 12* | -7 | -4 | 1 | -23 | -3 | -1 | -6 | 8.9*
CCOc1ccc(CCNC(=O)c2cc3sccc3n2Cc2ccccc2)cc1OCC | . | 4 | . | 1 | . | . | . | . | .
CCn1c(=O)c2cc(C(=O)NCC(OC)OC)sc2c2ccccc21 | 7 | -67 | -5 | -45 | -1 | . | . | . | .
C=CCn1c(=O)n2ncnc2c2c3c(sc21)CCCC3 | 15* | . | -1 | . | -20 | -3 | 5 | -6 | 39*
O=c1c2ccccc2nc2c3ccccc3c(NCCN3CCOCC3)nn12 | 18* | -109 | -1 | -81 | . | -4 | 1 | -6 | 28*
O=C(NC1CCCC1)C(c1ccccc1)N(Cc1ccc2c(c1)OCO2)C(=O)Cc1cccs1 (centres undefined) | -2 | 7 | -3 | 3 | -20 | . | . | . | .
Cc1onc(-c2ccc(Cl)cc2)c1-c1ccn(S(=O)(=O)c2ccccc2Cl)n1 | . | 0 | . | -1 | . | . | . | . | .
Cc1c(C)c2ccc(OCC(=O)NCCCn3ccnc3)c(C)c2oc1=O | 42* | -36 | 1 | -19 | -3 | -4 | -4 | -12 | 49*
COc1ccc(C2=Nn3c(nnc3-c3ccncc3)SC2)cc1 | 21* | 3 | -1 | 1 | 8 | -3 | 4 | -6 | 42*
c1csc(-c2nn3cnnc3c3ccccc23)c1 | 12* | -6 | -3 | 0 | -6 | . | . | . | .
COc1ccc(C(=O)CSc2nc(-c3ccccn3)nc(C)c2Cl)cc1 | 29* | -8 | -4 | 0 | 5 | -5 | -26 | -6 | 61*
Cc1cc(C(C)C)n2c(nc3ccccc32)c1C#N | 1 | . | 0 | . | . | . | . | . | .
CCOC(=O)C1CCN(C(=O)CCn2c(=O)c3cccn3c3cccnc32)CC1 | 4 | -6 | -3 | 1 | -5 | . | . | . | .
CCOC(=O)[C@]12CCCC=C1N(Cc1ccc(OC)cc1)C(=O)[C@@H]2CC(=O)NCC12CC3CC(CC(C3)C1)C2 | . | 2 | . | 1 | . | . | . | . | .
O=C(NC1CCCCN(Cc2cccc(Cl)c2)C1=O)c1ccc(-c2ccccc2)cc1 (centres undefined) | . | 1 | . | 0 | . | . | . | . | .
Cn1c(C(=O)NCCN2CCc3ccccc3C2)cc2c(=O)n(C)c3ccccc3c21 | 19* | -15 | 0 | -11 | -19 | -3 | -1 | -7 | 28*
COc1ccc(C2(c3ccc(OC)cc3)NC(=O)N(CC(=O)Nc3ccc(C(N)=O)cc3)C2=O)cc1 | -2 | -5 | -2 | 2 | -5 | . | . | . | .
CC12CCCCC1N(O)C(=O)C(=O)N2O (centres undefined) | 20* | -1 | -1 | 1 | -12 | -3 | 34* | -5 | 19*
CN(CCO)c1ccc(-c2nn(C)c(=O)c3ccccc23)cc1[N+](=O)[O-] | 17* | -4 | -4 | 2 | 1 | -4 | -1 | -8 | 41*
CCCn1c(=N)c(S(=O)(=O)c2ccccc2)cc2c(=O)n3cccc(C)c3nc21 | 15* | -18 | -1 | -11 | -5 | -4 | -1 | -7 | 23*
CC(C)(C)c1ccc(-c2nnc(SCc3ccccc3)n2Cc2ccco2)cc1 | . | 4 | . | 1 | . | . | . | . | .
CN[C@H]1C[C@H]2c3[nH]c4cccc(-c5ccc6c(c5)OCO6)c4c3CCN2C[C@H]1[C@H](C)O | . | -35 | . | -28 | . | . | . | . | .
CCOC(=O)c1cnc2ccc(Br)cc2c1NCCO | -3 | 4 | -3 | 6 | -16 | . | . | . | .
O=C(NCCc1c[nH]c2ccccc12)OCc1cn(Cc2cccc(C(F)(F)F)c2)nn1 | . | -1 | . | -1 | . | . | . | . | .
CCOC(=O)[C@@]12CN(C(=O)OC(C)(C)C)CC=C1N(Cc1ccc(OC)cc1)C(=O)[C@H]2CC(=O)NCCCCc1ccccc1 | . | 3 | . | 1 | . | . | . | . | .
